Test results reported in ChEMBL document CHEMBL4831480, “Identification of First-in-Class Inhibitors of Kallikrein-Related Peptidase 6 That Promote Oligodendrocyte Differentiation” (J Med Chem, 2021).

biological target: T1, Kallikrein-6 (Homo sapiens, UniProt Q92876); assay: Inhibition of KLK6 (unknown origin) assessed as release of AMC fluorescent product using Boc-QAR-AMC as substrate at 10 uM incubated for 30 mins by microplate reader
Method in brief: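 KLK6 (activated with lysylendopeptidase) at 2 nM was preincubated 15 min at 37 °C with compound (10 μM screen, or a range within 0.1–100 μM) or DMSO <2%. Reaction started with Boc-QAR-AMC 100 μM in 50 mM Tris, 1 M citrate, 0.05% Brij-35, pH 7.4. AMC read at ex 360/em 460 nm for 30 min. % inhibition taken from initial rates versus DMSO; IC50 from curve fit; ≥3 independent experiments in duplicate.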

inhibition [%]	Structure (SMILES)
14.8	NCc1ccc(NC(=O)c2ccccc2O)cc1
19.8	NCc1ccc(NC(=O)c2ccc3ccccc3c2)cc1
7.27	Cc1cccc(O)c1C(=O)Nc1ccc(CN)cc1
20	Cc1cccc(C(=O)Nc2ccc(CN)cc2)c1O

Second part, the compound before the results:

Structure (SMILES)	inhibition [%]
Cc1ccc(O)c(C(=O)Nc2ccc(CN)cc2)c1	26.5
NCc1ccc(NC(=O)c2cc(Br)ccc2O)cc1	30
NCc1ccc(NC(=O)c2ccc(C(F)(F)F)cc2O)cc1	47
NCc1ccc(NC(=O)c2ncccc2O)cc1	8.86
COc1ccc(O)c(C(=O)Nc2ccc(CN)cc2)c1	21.8

biological target: T1, Kallikrein-6; assay: Inhibition of KLK6 (unknown origin) assessed as release of AMC fluorescent product using Boc-QAR-AMC as substrate incubated for 30 mins by microplate reader

IC50	Structure (SMILES)
Not Active	Cl.NCc1ccc(NC(=O)c2ccc(F)cc2O)cc1
Not Active	NCc1ccc(NC(=O)c2c[nH]c3ccccc3c2=O)cc1
Not Active	Cl.NCc1ccc(NC(=O)c2cc3ccccc3[nH]2)cc1
Not Active	Cl.O=C(NC1CCNCC1)c1ccc2ccccc2c1O
Not Active	CC(C)(C)c1ccc(O)c(CNc2ccc(CN)cc2)c1.Cl
Not Active	Cl.NCc1ccc(NC(=O)c2c(O)ccc3ccccc23)cc1
